Measured values as given in ChEMBL document CHEMBL1250540, “Design, synthesis, and binding of homologated truncated 4'-thioadenosine derivatives at the human A3 adenosine receptors” (Bioorg Med Chem, 2010).

Tests used:
Format in all cases: cell-based
[1] = molecular target: T1, Adenosine receptor A1 (Homo sapiens) (UniProt P30542); experiment: Displacement of [3H]R-PIA from human adenosine A1 receptor expressed CHO cells at 10 uM after 60 mins by gamma counting relative to NECA
T1 sequence (whole entry): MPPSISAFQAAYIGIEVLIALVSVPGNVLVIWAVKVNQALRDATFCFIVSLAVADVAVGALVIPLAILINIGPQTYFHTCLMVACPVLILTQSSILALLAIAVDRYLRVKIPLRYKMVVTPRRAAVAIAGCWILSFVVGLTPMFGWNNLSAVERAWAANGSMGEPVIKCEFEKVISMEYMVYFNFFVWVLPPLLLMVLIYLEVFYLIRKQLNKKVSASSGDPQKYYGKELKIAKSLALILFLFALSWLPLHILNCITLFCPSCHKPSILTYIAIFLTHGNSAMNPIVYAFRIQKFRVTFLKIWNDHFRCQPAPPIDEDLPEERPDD
Outline: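 Membranes from CHO cells stably expressing human A1AR were incubated with 1 nM [3H]PIA at 25 °C for 60 min in 50 mM Tris–HCl (pH 7.4) with 10 mM MgCl2. Nonspecific binding was defined with CPA. Results are mean ± sem, n = 3–5.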

[2] = molecular target: Adenosine receptor A2a (Homo sapiens) (UniProt P29274); experiment: Displacement of [3H]CGS 21680 from human adenosine A2A receptor expressed HEK293 cells at 10 uM after 60 mins by gamma counting relative to NECA
Outline: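 Membranes from HEK-293 cells stably expressing human A2AAR were incubated with 15 nM [3H]CGS21680 at 25 °C for 60 min in 50 mM Tris–HCl (pH 7.4) with 10 mM MgCl2. Incubation was stopped by GF/B filtration. Results are mean ± sem, n = 3–5.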

[3] = molecular target: T2, Adenosine receptor A3 (Homo sapiens) (UniProt P0DMS8); experiment: Displacement of [125I]I-AB-MECA from human adenosine A3 receptor expressed CHO cells at 10 uM after 60 mins by gamma counting relative to NECA
T2 sequence (whole entry): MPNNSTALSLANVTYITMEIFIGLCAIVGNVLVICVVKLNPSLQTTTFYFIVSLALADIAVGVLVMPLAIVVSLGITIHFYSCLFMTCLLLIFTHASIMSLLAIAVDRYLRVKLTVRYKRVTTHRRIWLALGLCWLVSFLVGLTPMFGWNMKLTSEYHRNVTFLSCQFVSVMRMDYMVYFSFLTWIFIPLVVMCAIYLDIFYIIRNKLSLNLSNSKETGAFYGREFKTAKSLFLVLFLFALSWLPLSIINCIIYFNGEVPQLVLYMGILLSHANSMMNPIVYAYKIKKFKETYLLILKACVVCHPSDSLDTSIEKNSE
Outline: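 Competition binding used membranes from CHO cells stably expressing human A3AR with 0.5 nM [125I]I-AB-MECA and test nucleoside in 50 mM Tris–HCl (pH 7.4) with 10 mM MgCl2 and 1 mM EDTA, at 25 °C for 60 min. Nonspecific binding was defined with Cl-IB-MECA. Percent inhibition was taken at a single concentration. Results are mean ± sem, n = 3–5.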

Sequence of Adenosine receptor A2a (Homo sapiens) (P29274 whole entry): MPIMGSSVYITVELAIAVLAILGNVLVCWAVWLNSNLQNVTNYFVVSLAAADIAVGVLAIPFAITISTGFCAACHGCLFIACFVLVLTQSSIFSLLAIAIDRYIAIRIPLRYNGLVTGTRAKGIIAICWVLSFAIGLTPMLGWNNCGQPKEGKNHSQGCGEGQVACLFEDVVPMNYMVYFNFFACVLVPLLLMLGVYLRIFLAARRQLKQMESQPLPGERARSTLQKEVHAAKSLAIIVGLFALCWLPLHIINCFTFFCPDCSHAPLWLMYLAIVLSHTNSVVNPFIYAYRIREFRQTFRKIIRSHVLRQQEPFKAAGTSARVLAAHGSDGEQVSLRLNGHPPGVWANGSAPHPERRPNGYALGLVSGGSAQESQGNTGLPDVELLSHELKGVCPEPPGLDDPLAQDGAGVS

inhibition [1] [%] | inhibition [2] [%] | inhibition [3] [%] | Structure (SMILES)
6.6 | 25.8 | 6.1 | O[C@@H]1[C@H](O)CS[C@H]1Cn1cnc2c(NCc3cccc(Br)c3)ncnc21
3.3 | 13 | 8.9 | O[C@@H]1[C@H](O)CS[C@H]1Cn1cnc2c(NCc3cccc(Cl)c3)ncnc21
0.3 | 14 | 8.7 | O[C@@H]1[C@H](O)CS[C@H]1Cn1cnc2c(NCc3cccc(F)c3)ncnc21

Second part, the compound before the results:

Structure (SMILES) | inhibition [1] [%] | inhibition [2] [%] | inhibition [3] [%]
O[C@@H]1[C@H](O)CS[C@H]1Cn1cnc2c(NCc3cccc(I)c3)ncnc21 | 9.6 | 18.2 | 13.9
O[C@@H]1[C@H](O)CS[C@H]1Cn1cnc2c(NCc3cccc(Cl)c3)nc(Cl)nc21 | 3.2 | 11 | 13.6
O[C@@H]1[C@H](O)CS[C@H]1Cn1cnc2c(NCc3cccc(I)c3)nc(Cl)nc21 | 16.4 | 18.4 | 10
O[C@@H]1[C@H](O)CS[C@H]1Cn1cnc2c(NCc3cccc(F)c3)nc(Cl)nc21 | 7.9 | 12 | 17.6
O[C@@H]1[C@H](O)CS[C@H]1Cn1cnc2c(NCc3cccc(Br)c3)nc(Cl)nc21 | 23.6 | 2 | 21
